Rows were chosen to be rich in hits. Some 1.6% of all compounds tested hit in one or more screens of this group.
SR-BI uptake up: enhances SR-BI lipid uptake from DiI-HDL; CHO ldlA[mSR-BI] cells, DiI-HDL uptake fluorescence, 3 h; 100 = double the neutral-control signal; activation, % at 12.5 µM; 0.096% of 320,000 active; AID 504775;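 active means mean replicate activation of at least 60% and every replicate at or above 60%; inconclusive means mean or all-replicate condition met, but not both; inactive means mean below 60% and not all replicates reaching 60%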;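 further: 0% = median plate neutral-control signal and 100% = twice that signal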
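System: LDL receptor-deficient CHO ldlA cells overexpressing murine SR-BI | Timing: 3 h uptake period with compound, 37 °C | Medium: HEPES-buffered (25 mM, pH 7.4) F12 plus 0.5% BSA | Dosing: Single-point compound dose | Signal: Bottom-read fluorescence, 550/595 nm | Read-out: Retained DiI signal reflecting DiI-HDL uptake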
Bfl-1 A1 inh: inhibitors of the anti-apoptotic protein A1, read as caspase activation. MEF A1-2A-BIM cells, Caspase-Glo 3/7 luminescence, 3 h; percent of clofoctol response, vehicle zero. AID 2462. caspase activation, % (concentration not given with the values). 0.066% of 330,000 active;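 active means over half of replicate activation scores above 10%, or exactly half above 10 with the replicate mean above 10; inconclusive means replicate mean below 10 yet half the replicates above 10; inactive means over half of replicates below 10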
TAG inh: inhibitors of triacylglycerol accumulation. AID 651582. inhibition, % at 12.5 µM. H9c2 cells, Nile Red lipid (TAG) fluorescence; cells loaded with 200 µM oleic acid. 0.66% of 230,000 active;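 active means pattern-corrected inhibition of lipid staining of at least 50% with the nuclear-stain viability signal not falling by more than 50%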;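 further: 0% = DMSO wells and 100% = triacsin C control wells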
Vif inh: HIV Vif inhibition; HEK293T cells, Vif self-association by quenched fluorescence, imaging, 24 h; inhibition, % at 7.49 µM; 0.35% of 340,000 active; AID 602346; in the data active means inhibition above about 50%, passing the limit was not always enough; inconclusive means no clear call, values can overlap the other calls; inactive means below about 31%
SR-BI DiI inh: inhibitors of mouse SR-BI mediated HDL lipid uptake; 0.96% of 320,000 active; inhibition, % at 12.5 µM; Q61009; ldlA[mSR-BI] CHO cells, DiI-HDL uptake fluorescence, 3 h; AID 488896;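 active means mean replicate inhibition of at least 70% and a set share of replicates each scoring 70 or more; inconclusive means meets just one of the two criteria; inactive means fails both criteria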;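 further: 0% = median of neutral control wells and 100% = median of positive control wells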
Target sequence (Q61009 whole entry, looked up): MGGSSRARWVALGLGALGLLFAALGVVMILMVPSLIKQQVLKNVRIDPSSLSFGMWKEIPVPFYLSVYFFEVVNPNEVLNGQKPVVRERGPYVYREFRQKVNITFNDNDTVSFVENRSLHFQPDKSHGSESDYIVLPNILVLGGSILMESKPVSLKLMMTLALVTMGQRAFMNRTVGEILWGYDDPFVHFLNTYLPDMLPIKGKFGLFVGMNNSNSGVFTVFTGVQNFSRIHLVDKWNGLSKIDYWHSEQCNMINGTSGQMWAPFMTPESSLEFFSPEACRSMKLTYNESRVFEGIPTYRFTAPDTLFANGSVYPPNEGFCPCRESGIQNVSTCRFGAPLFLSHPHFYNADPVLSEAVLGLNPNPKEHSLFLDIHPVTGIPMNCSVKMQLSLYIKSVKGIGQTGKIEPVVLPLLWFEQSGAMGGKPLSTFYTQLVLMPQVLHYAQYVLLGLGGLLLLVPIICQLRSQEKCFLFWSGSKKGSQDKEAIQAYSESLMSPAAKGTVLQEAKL
The depositor's hits bear a star; ? = inconclusive; / = not tested or not shown.

SMILES | SR-BI uptake up | Bfl-1 A1 inh | TAG inh | Vif inh | SR-BI DiI inh
Cc1csc(=O)n1CC(=O)OCC(=O)c1ccc(Br)cc1 | 22.1 | -0.5 | 2.5 | 6.3 | -22.1
CCc1nc(N=Nc2c(O)[nH]c3ccccc23)c2c3c(sc2n1)CCC3 | -33.4 | 8.9* | / | -0.3 | 33.4
COC(=O)c1[nH]c2cc(C)ccc2c1NC(=O)CN1CCN(c2ccccc2OC)CC1 | -76.3 | 0.0 | 13.1 | 28.9 | 76.3*
COc1ccc(C=NNc2nc3ccccc3s2)cc1 | -13.5 | / | 1.9 | -1.5 | 13.5
COc1cccc(/C=N/Nc2ncnc(Cl)c2N)c1O | -9.9 | -3.7 | / | 10.9 | 9.9
COc1ccc(S(=O)(=O)N2CCC(C)CC2)cc1OC | -76.3 | 0.9 | / | 3.1 | 76.3*
Cc1ccc(C(=O)NC(=O)CSc2ncccc2C(=O)O)cc1 | -1.8 | 0.0 | -6.0 | 3.5 | 1.8
CCn1c(SCc2ccc(C(=O)Nc3nccs3)cc2)nnc1-c1ccc(N)cc1 | -18.6 | 0.3 | / | 53.6* | 18.6
COc1ccc(CCNC(=O)COC(=O)c2ccccn2)cc1 | 25.7 | ? | -5.8 | 9.8 | -25.7
Cc1c(NC(=S)NNC(=O)CCC(=O)O)c(=O)n(-c2ccccc2)n1C | -3.1 | 0.6 | 7.3 | -2.6 | 3.1
Cc1ccc[n+](CC(=O)Nc2cc(C(F)(F)F)ccc2N2CCOCC2)c1 | -12.3 | 0.6 | -22.1 | -2.3 | 12.3
COc1ccc(-n2c(SCC(=O)N3CCCCC3C)nnc2-c2cccnc2)cc1 (configuration not stated) | 116.7* | 1.2 | -12.0 | 2.3 | -116.7
CCNc1sc(C(=O)c2cccs2)c(N)c1-c1nc2ccccc2s1 | -97.5 | -1.9 | 34.5 | -13.6 | 97.5*
Cc1ccc(C2(C)NC(=O)N(CC(=O)Nc3cc(S(=O)(=O)N4CCOCC4)ccc3OC(C)C)C2=O)cc1 (configuration not stated) | 0.2 | / | 0.1 | -0.1 | -0.2
COc1ccc(C)cc1S(=O)(=O)NCCN1CCOCC1 | -74.1 | 0.4 | / | 10.1 | 74.2*
COc1cccc(CC(=O)Nc2ccc(S(=O)(=O)Nc3nc(C)cc(C)n3)cc2)c1 | 28.4 | 0.2 | -0.3 | -1.9 | -28.4
Cc1cccc(-c2nnn(Cc3nnc(NC(=O)c4ccccc4)s3)n2)c1 | 6.9 | 0.7 | 0.0 | 72.7* | -6.9
CCc1cccc(NS(=O)(=O)c2c(C)[nH]c(=O)[nH]c2=O)c1 | 9.1 | 0.2 | / | -3.5 | -9.1
N#C/C=C/C(=C\Nc1ccc(Cl)cc1)S(=O)(=O)c1ccccc1 | -85.1 | -0.8 | / | / | 85.1*
COc1ccc(-c2csc(NC(=O)c3cccc(N4C(=O)CCC4=O)c3)n2)cc1OC | -72.5 | -1.1 | 8.0 | -6.2 | 72.5*
COc1ccc(OC)c(-c2cc(C(=O)Nc3cc(C)n(Cc4ccc(Cl)cc4)n3)no2)c1 | -89.0 | -0.4 | / | 7.3 | 89.0*
CC1(C)CC2(CC(c3ccccc3)c3ccc(O)cc3O2)NC(=S)N1 (configuration not stated) | -72.0 | -0.5 | 3.2 | -1.7 | 72.0*
O=C(N/N=C/c1cc([N+](=O)[O-])ccc1O)c1c[nH]c2ccccc12 | / | -1.5 | 27.0 | 8.9 | /
COc1cc2c(c(Br)c1N)-c1cc(Br)c(N)cc1C2=O | / | / | 25.2 | 26.6 | /
CCCCCCCC/C=C\CCCCCCCC(=O)NCCO | 10.3 | -0.2 | 0.2 | -1.2 | -10.3
SMILES | SR-BI uptake up | Bfl-1 A1 inh | TAG inh | Vif inh | SR-BI DiI inh
Cc1cc(C)c(C)c(S(=O)(=O)N2CCC(C(=O)NNC(=O)c3ccccc3O)CC2)c1C | -118.9 | 0.7 | -5.9 | 9.5 | 118.8*
CCOC(=O)C1(Cc2cccc(OC)c2)CCN(CC(O)CO)CC1 (configuration not stated) | 11.3 | -0.6 | 5.7 | 2.3 | -11.3
COc1ccccc1CN(C)C(=O)c1ccc(S(=O)(=O)Nc2c(C)n(C)n(-c3ccccc3)c2=O)cc1 | -0.4 | 2.1 | 0.3 | 1.5 | 0.4
CN(C)C(=O)CCc1ccc2c3c([nH]c2c1)[C@]1(CCC2CCCC2)[C@@H](C(=O)N2CCOCC2)C[C@H](CC(=O)NCc2cccc(C(F)(F)F)c2)C(=O)N1CC3 | 35.1 | / | 6.6 | 2.0 | -35.1
CCCCCCSc1ccc([C@@H]2[C@H]3C(=O)N(CC)C(=O)[C@H]3[C@]3(C(=O)OC)CCCCN23)cc1OC | -20.8 | -0.6 | -55.8 | -7.5 | 20.8
CC(O)c1nc2ccccc2n1C/C=C/c1ccccc1 (configuration not stated) | 16.6 | 0.8 | -16.6 | -3.3 | -16.6
Cc1cc(C(=O)N/N=C/c2cc([N+](=O)[O-])ccc2O)c2ccccc2n1 | -118.1 | -0.3 | / | 10.6 | 118.1*
COc1ccccc1-c1cc(C(F)(F)F)nc(S(=O)(=O)CCCC(=O)Nc2cccnc2Cl)n1 | 25.1 | / | 85.9 | 29.2 | -25.1
CCOc1ccccc1N(CC(=O)NCC1CCCO1)C(=O)CCC(=O)Nc1nccs1 (configuration not stated) | / | 0.2 | / | 60.6* | /
CCCC1=Nc2cc(C(=O)NCCCOC(C)C)ccc2Sc2ccccc21 | -18.4 | 0.2 | 40.1 | -14.1 | 18.4
C=CCN1C(=O)/C(=C2/Sc3ccc(OC)cc3N2C)SC1=Nc1cccc(O)c1 | -102.0 | -0.5 | / | 12.9 | 102.0*
FC(F)(F)c1ccccc1NC(=S)N/N=C1\CC2CC=CC12 (configuration not stated) | 5.0 | / | -1.8 | 9.1 | -5.0
O=C1c2ccccc2C(=O)c2c(Nc3ccc(CCO)cc3)ccc(O)c21 | -93.3 | -0.9 | / | -3.4 | 93.3*
C[C@@H]1CN([C@@H](C)CO)C(=O)Cc2cc(NC(=O)Nc3ccc(C(F)(F)F)cc3)ccc2O[C@@H]1CN(C)S(=O)(=O)c1ccc(Cl)cc1 | 89.9* | 0.7 | 40.1 | 8.0 | -89.9
CC(C)(C)OC(=O)C[C@@H]1C/C=C\C[C@@H](CC(=O)N(CCO)Cc2ccccc2)C(=O)N2CCC[C@@H]2COC1=O | 5.4 | 0.5 | 13.0 | 2.2 | -5.4
O=C(NCC(=O)N1CCC2(CC1)NCCc1[nH]cnc12)c1ccc2ccccc2c1 | 4.6 | 0.9 | / | 9.2 | -4.6
NC(=O)c1ccc(NC(=O)COC(=O)CC2Sc3ccccc3NC2=O)cc1 (configuration not stated) | 14.3 | 0.0 | -4.0 | 17.8 | -14.3
CCC(C)(C)c1ccc(Oc2ccc(N)cc2)cc1 | 13.3 | / | 69.0* | 7.6 | -13.3
CCOC(=O)c1cc(NC(=O)N(C)C2CCCCC2)c(C)nc1C | -73.7 | 0.9 | / | -8.5 | 73.7*
CC(=O)c1c(C)[nH]c(C(=O)Nc2cccc(S(=O)(=O)N3CCCC3)c2)c1C | -73.7 | -1.0 | 22.0 | -0.2 | 73.7*
COc1ccc(NC(=O)CN(C)C(=O)C(C)Oc2ccc(Br)cc2)cc1 (configuration not stated) | 0.6 | 1.1 | 8.9 | -12.5 | -0.6
COCC(=O)N1CCC(n2nccc2NC(=O)c2ccccc2OC)CC1 | 27.9 | 0.3 | 11.4 | 6.3 | -27.9
CC(C)OC(=O)c1cccc(NC(=O)CSc2nnc(N)s2)c1 | -2.2 | 0.7 | -19.6 | -0.1 | 2.2
CCOc1ccccc1N1CCN(C(=O)c2cc(-c3cccnc3)nc3c(Cl)cccc23)CC1 | -31.7 | 0.3 | 25.1 | 4.5 | 31.7
Cc1ccc(-c2cc(=O)c3ccccc3[nH]2)cc1 | -10.5 | 0.0 | -5.4 | / | 10.5
Cc1ccc(C(=O)NN(C)c2nc3ccccc3nc2C(F)(F)F)cc1 | 36.3 | 1.1 | 4.9 | -5.3 | -36.3
CCOc1cc(C(=O)Nc2ccccc2N2CCOCC2)ccc1OCC(=O)N1CCCCC1 | -46.1 | 0.5 | -4.1 | -8.3 | 46.1
